Measurements of several laboratories.
Target: Vascular endothelial growth factor receptor 1 (FLT1, Homo sapiens, UniProt P17948)

O=C(NCc1ncc(C(F)(F)F)cc1Cl)c1ccc2c(c1)C1(CCS(=O)(=O)CC1)[C@@H](C1CC1)N2S(=O)(=O)c1ccc(F)cc1  remaining binding (cell-free assay, competition with immobilised ligand; 1 µM): 82%
Nc1ncc2c(n1)-c1c([nH]c3ccc(C#CC4CC4)cc13)CCCC2  remaining binding (binding, competition with immobilised ligand; 1 µM): 91%
O=C1CCc2cc(Nc3cc(OC4CCOCC4)c([N+](=O)[O-])cc3Cl)ccc2N1  remaining binding (cell-free assay, competition with immobilised ligand; 1 µM): 100%
C[C@@H]1CCN(c2nccc(-c3cnn4ncccc34)n2)C1  remaining binding (binding; 1 µM): 100%
O=C(Nc1c[nH]nc1C(=O)NC1CCNCC1)c1cc(F)cc(F)c1  remaining binding (binding, competition with immobilised ligand; 1 µM): 63%
Cc1cnc(Nc2ccc(C(=O)N3CCC(N4CCCC4)CC3)cc2)nc1-c1cc2ccccc2s1  remaining binding (binding, competition with immobilised ligand; 1 µM): 4.4%
Cc1cnn2ncc(-c3ccnc(N(C)C)n3)c2c1  remaining binding (binding; 1 µM): 97%
O=C(NCCCN1CCOCC1)c1ccc(Nc2nccc(-c3cc4ccccc4s3)n2)cc1  remaining binding (binding, competition with immobilised ligand; 1 µM): 70%
F[C@@H]1CCN(c2nccc(-c3cnn4ncccc34)n2)C1  remaining binding (binding; 1 µM): 100%
CCN1CCN(Cc2ccc(C(=O)Nc3ccc(C)c(Oc4ccc5c(c4)CC(=O)N5)c3)cc2C(F)(F)F)CC1  remaining binding (binding, competition with immobilised ligand; 1 µM): 63%
N[C@@H]1CCN(c2nccc(-c3cnn4ncccc34)n2)C1  remaining binding (binding; 1 µM): 100%
C=CC(=O)N1CCC(C(=O)NCC(=O)N2CCN(c3nc(-c4cnc(N)nc4C(F)F)nc(N4CCOCC4)n3)CC2)CC1  remaining binding (binding, competition with immobilised ligand; 1 µM): 99%
CN(C)c1nccc(-c2cnc3ncccn23)n1  remaining binding (binding; 1 µM): 100%
CNC(=O)[C@@H]1CC[C@@H](n2c(-c3ccc4cnccc4c3)nc3ccc(C(=O)NCc4cccc(C(N)=O)c4)cc32)C1  remaining binding (binding, competition with immobilised ligand; 1 µM): 100%
O=c1nc(-c2ccccn2)sc2ccccc12  remaining binding (cell-free assay, competition with immobilised ligand; 1 µM): 100%
CN(C)c1ncc(F)c(-c2cnn3ncccc23)n1  remaining binding (binding; 1 µM): 100%
COc1ccc2c(c1)O[C@@H](c1ccc(OC)c(OC)c1)C[C@H]2NC(=O)C1(c2ccc3c(c2)OC(F)(F)O3)CC1  remaining binding (cell-free assay, competition with immobilised ligand; 1 µM): 100%
O=C(NCCCN1CCOCC1)c1ccc(Nc2ncc(Cl)c(-c3ccc(Cl)s3)n2)cc1  remaining binding (binding, competition with immobilised ligand; 1 µM): 5.7%
Cc1cc(NC(=O)c2cccc(S(F)(F)(F)(F)F)c2)cc(-n2ccn3nc(-c4cccnc4)cc23)c1  remaining binding (cell-free assay, competition with immobilised ligand; 1 µM): 100%
COc1ncc2cc3ccccc3nc2c1C#N  remaining binding (cell-free assay, competition with immobilised ligand; 5 µM): 95%
CS(=O)(=O)c1cc(C2(NC(=O)c3cncc4c3cnn4-c3ccc(F)cc3)CC2)ccn1  remaining binding (cell-free assay, competition with immobilised ligand; 1 µM): 100%
COc1ccnn2ncc(-c3ccnc(N(C)C)n3)c12  remaining binding (binding; 1 µM): 100%
